Series [1] relates to Mus musculus. Description: Toxicity in human A2780 cells xenografted NMRI/nude mouse containing small tumors assessed as effect on body weight at 15 mg/kg, ip bid administered for 10 days. Format: organism-based. More on the design: dose 15 mg/kg, route intraperitoneal. Particulars: in vivo, 240 h. Summed up:
(§1)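 A2780 xenografts were dosed i.p. bid at 15 mg/kg. Large tumours (start 500 mm³) were dosed on days 0-4 + 7-11; small tumours (start 100 mm³) on days 0-9. Tumour volume was calculated as width²×length/2 from caliper diameters, and body weight was recorded during treatment. Tumours were followed after treatment up to the maximum allowed size of 1000 mm³.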
(Xenograft models place foreign cells or tissue in a host animal.)

In series [2] the test system is A2780. Description: Antitumor activity against human A2780 cells xenografted in NMRI/nude mouse assessed as tumor growth inhibition at 15 mg/kg, ip bid administered for 5 days measured at day 14 relative to vehicle-treated control. Format: functional. The conditions noted are these: route intraperitoneal.
Series [3] concerns A2780. Description: Antitumor activity against human A2780 cells xenografted in NMRI/nude mouse containing large tumors assessed as tumor growth inhibition at 15 mg/kg, ip bid administered on day 1 to 4 and day 7 to 11 measured after compound treatment. More on the design: dose 15 mg/kg. It is filed as functional, organism-based. Summed up:
as §1

Series [4] has as its system A2780. Description: Antitumor activity against human A2780 cells xenografted in NMRI/nude mouse containing small tumors assessed as tumor growth inhibition at 15 mg/kg, ip bid administered for 10 days measured after compound treatment. Format: functional, organism-based. Also on record: dose 15 mg/kg. Summed up: as §1
In series [5] the test system is A2780. Description: Antitumor activity against human A2780 cells xenografted in NMRI/nude mouse containing large tumors assessed as tumor growth inhibition at 15 mg/kg, ip bid administered on day 1 to 4 and day 7 to 11 measured during compound administration. Format: functional, organism-based. Also on record: dose 15 mg/kg. Summed up:
as §1

In series [6] the test system is A2780. Description: Antitumor activity against human A2780 cells xenografted in NMRI/nude mouse containing small tumors assessed as tumor growth inhibition at 15 mg/kg, ip bid administered for 10 days measured during compound administration. Also on record: dose 15 mg/kg. Format: functional, organism-based. A digest of the protocol:
as §1

Series [7] is described as follows: AUC in NMRI mouse at 50 mg/kg, iv. Format: ADME, organism-based. Also on record: dose 50 mg/kg, route intravenous. The conditions noted are these: plasma. A digest of the protocol: (§2)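 Mouse PK after a single i.v. dose. Plasma proteins were precipitated with acetonitrile containing internal standard (3:1 v/v). Samples were analysed by UPLC-MS/MS on a C18 column at 40°C with an acetonitrile–0.05% formic acid gradient, using positive electrospray MRM. Parameters were derived by non-compartmental analysis.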

A short description of series [8]: Clearance in NMRI mouse at 50 mg/kg, iv. Format: ADME, organism-based. Also on record: dose 50 mg/kg, route intravenous. The conditions noted are these: in vivo. Summed up:
as §2

Series [9] can be described thus: Apparent volume of distribution in NMRI mouse at 50 mg/kg, iv. It is filed as ADME, organism-based. Also on record: dose 50 mg/kg, route intravenous. Particulars: in vivo, read-out: Vz. A digest of the protocol: as §2
Series [10] is described as follows: Cmax in NMRI mouse at 50 mg/kg, iv. Format: ADME, organism-based. Also on record: dose 50 mg/kg, route intravenous. The conditions noted are these: in vivo. A digest of the protocol:
as §2

Series [11] can be described thus: Tmax in NMRI mouse at 50 mg/kg, iv. Format: ADME, organism-based. Particulars: in vivo. Also on record: dose 50 mg/kg, route intravenous. Summed up:
as §2

Series [12] is described as follows: Half life in NMRI mouse at 50 mg/kg, iv. Format: ADME, organism-based. Also on record: dose 50 mg/kg, route intravenous. Particulars: in vivo. Summed up: as §2
The nature of series [13]: Toxicity in ip dosed NMRI mouse assessed as blood cell count administered as bid for 5 days. Format: organism-based. The conditions noted are these: in vivo.
Series [14] in a line: Toxicity in ip dosed NMRI mouse assessed as body weight loss administered as bid for 5 days. It is filed as organism-based. The conditions noted are these: in vivo.
The subject of another series is SK-OV-3. Description: Cytotoxicity against human SKOV3 cells by clonogenic assay. It is filed as functional, cell-based.
The nature of series [15]: Cytotoxicity against human NYH cells by clonogenic assay. It is filed as functional, cell-based.
The subject of another series is PC-3. Description: Cytotoxicity against human PC3 cells by clonogenic assay. Format: functional, cell-based.
The test system of series [16] is MCF7. Description: Cytotoxicity against human MCF7 cells after 96 hrs by clonogenic assay. Format: functional, cell-based. Particulars: MCF7, 96 h. A digest of the protocol: (§3)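 Cells were exposed to compound for the indicated time and then seeded in 3% agar over a sheep erythrocyte feeder layer. Plates were cultured 14–21 days at 37 °C, and colonies were counted with a digital colony counter.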

The test system of series [17] is MCF7. Description: Cytotoxicity against human MCF7 cells after 24 hrs by clonogenic assay. The conditions noted are these: MCF7, 24 h. Format: functional, cell-based. Summed up:
as §3

A further series relates to DU-145. Description: Cytotoxicity against human DU145 cells by clonogenic assay. Format: functional, cell-based.
Series [18] relates to A2780. Description: Cytotoxicity against human A2780 cells after 16 hrs by clonogenic assay. It is filed as functional, cell-based. Particulars: A2780, 16 h. A digest of the protocol: as §3
Series [19] concerns the target Nicotinamide phosphoribosyltransferase (Homo sapiens, UniProt P43490). Description: Inhibition of NAMPT in human HepG2 cells using [14C]-nicotinamide/PRPP as substrate assessed as formation of [14C]-nicotinamide mononucleotide after 1 hr by liquid scintillation counting analysis. Format: cell-based.
The test system of series [20] is HCT-116. Description: Resistance factor, ratio of IC50 for APO866-resistant human HCT116 cells to IC50 for human HCT116 cells. Format: functional.
Series [21] deals with HCT-116. Description: Cytotoxicity against APO866-resistant human HCT116 cells assessed as growth inhibition after 72 hrs by WST-1 assay. Format: functional, cell-based. The conditions noted are these: HCT-116, 72 h. For orientation: Tetrazolium dyes change colour on reduction, which living cells bring about.
The subject of series [22] is HCT-116. Description: Cytotoxicity against human HCT116 cells assessed as growth inhibition after 72 hrs by WST-1 assay. It is filed as functional, cell-based. The conditions noted are these: HCT-116, 72 h.
Series [23] deals with MCF7. Description: Cytotoxicity against human MCF-7 cells assessed as growth inhibition after 72 hrs by WST-1 assay. Format: functional, cell-based. The conditions noted are these: MCF7, 72 h.
Series [24] has as its system A2780. Description: Cytotoxicity against human A2780 cells assessed as growth inhibition after 72 hrs by WST-1 assay. Format: functional, cell-based. Particulars: A2780, 72 h.
Series [25] relates to Mus musculus. Description: Toxicity in human A2780 cells xenografted NMRI/nude mouse containing large tumors assessed as effect on body weight at 15 mg/kg, ip bid administered on day 1 to 4 and day 7 to 11. The conditions noted are these: in vivo.
A short description of series [26]: Cytotoxicity against human W1L2 cells assessed as growth inhibition after 72 hrs by trypan blue assay. It is filed as functional, cell-based. The conditions noted are these: WIL2, 72 h.
The test system of series [27] is Mus musculus. Description: Toxicity in human A2780 cells xenografted NMRI/nude mouse containing small tumors assessed as effect on body weight at 0.63 to 2.5 mg/kg, ip bid administered for 5 days measured at day 14 relative to vehicle-treated control. Format: organism-based. More on the design: dose 0.63-2.5 mg/kg, route intraperitoneal. Particulars: in vivo, 120 h.

The subject of series [28] is Mus musculus. Description: Toxicity in human A2780 cells xenografted NMRI/nude mouse containing large tumors assessed as effect on body weight at 3 mg/kg, ip bid administered for 10 days. Particulars: in vivo.
Series [29] concerns Mus musculus. Description: Toxicity in human A2780 cells xenografted NMRI/nude mouse containing large tumors assessed as effect on body weight at 5 to 10 mg/kg, ip bid administered for 10 days measured during compound administration. The conditions noted are these: in vivo, 240 h.

pIC50: −log10 of the molar value. Active and inactive are the calls of the source.

Nicotinamide phosphoribosyltransferase, sequence (P43490 whole entry): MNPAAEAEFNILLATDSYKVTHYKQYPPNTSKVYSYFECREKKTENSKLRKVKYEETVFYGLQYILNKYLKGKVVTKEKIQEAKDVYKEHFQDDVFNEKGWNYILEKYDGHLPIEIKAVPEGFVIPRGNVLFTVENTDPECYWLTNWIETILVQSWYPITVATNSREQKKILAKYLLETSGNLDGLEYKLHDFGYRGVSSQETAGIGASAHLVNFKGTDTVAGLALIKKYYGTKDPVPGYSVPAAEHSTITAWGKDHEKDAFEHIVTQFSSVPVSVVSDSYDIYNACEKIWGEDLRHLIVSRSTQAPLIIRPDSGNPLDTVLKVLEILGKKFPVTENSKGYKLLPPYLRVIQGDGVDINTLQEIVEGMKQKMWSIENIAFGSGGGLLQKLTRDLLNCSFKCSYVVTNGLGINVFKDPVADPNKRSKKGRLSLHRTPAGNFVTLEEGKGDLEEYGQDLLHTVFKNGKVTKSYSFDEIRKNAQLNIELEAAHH

Broadly, the T/C is the result in the treated group divided by that in the control group, in per cent. The AUC is concentration integrated over time. Read a high AUC as more exposure. The term clearance denotes a measure of how efficiently the substance is removed, as volume per time. A low value points to a low capacity for elimination. Broadly, the Cmax is the peak of the concentration-time curve. In general, Tmax refers to the time from dosing to the highest level. A word on the half-life: it is the time needed for the level to fall by half in the phase considered. A low value points to rapid decline. As a reminder, the pIC50 is the negative decadic logarithm of the IC50, by convention in mol/L. On to `N#C/N=C(\NCCCCCCS(=O)(=O)N(CCF)OCC1CCCCC1)Nc1ccncc1`, for which the Activity result in the series with Mus musculus [1] and with Mus musculus [25] was “Non-toxic” throughout. For the same molecule, the T/C in the series with A2780 [2] amounted to 52%. Besides, the TGI entry with A2780 [3] and with A2780 [4] was “inactive” throughout. Moreover, the TGI result in the series on A2780 [5] and in the series on A2780 [6] was “Active” each time. This molecule also returned an area under the curve (AUC) in [7] of 47500 ng·h/mL. Moreover, in series [8], the clearance was 17.5 mL/min/kg. In addition, the Vd in [9] was found to be 0.547 L/kg. This molecule returned a Cmax in [10] of 78500 ng/mL. Further, the Tmax in [11] is 4.8 min. This molecule also gave a half-life in [12] of 21.6 min. For the same molecule, the MTD at 120 h in series [13] and in [14] was < 10 mg/kg each time. Also, the pIC50 was 8.47 in the series on SK-OV-3; 10.30 in series [15]; 9.46 in the series on PC-3; 9.01 in the series on MCF7 [16]; < 7.30 in the series with MCF7 [17]; 8.19 in the series on DU-145. Besides, the negative logarithm of the IC50 (pIC50) in the series with A2780 [18] is 9.37; in series [19] it was 8.49; in the series on HCT-116 [21], < 5.30; in the series with HCT-116 [22], 8.44; with MCF7 [23], 10.00; in the series on A2780 [24], 10.28. The “Ratio IC50” value in the series on HCT-116 [20] turned out to be 128.

On to `C#CCN(Cc1cc2c(O)nc(C)nc2cc1Br)c1ccc(C(=O)NCc2cccnc2)cc1`, for which the pIC50 in series [26] was 8.55.

On to `N#CNC(=Nc1ccncc1)NCCCCCCS(=O)(=O)N(OCCN1CCOCC1)C1CCCCC1`, for which the Activity result was “Non-toxic” in the series with Mus musculus [27], “Non-toxic” in the series with Mus musculus [28] and “Toxic” with Mus musculus [29]. Also, in series [7], the AUC came out at 10200 ng·h/mL. In addition, the clearance in series [8] is 81.8 mL/min/kg. Further, the Vd in series [9] turned out to be 1.28 L/kg. In [10], this molecule gave a Cmax of 14100 ng/mL. Further, in [11], the time of peak concentration (Tmax) turned out to be 4.8 min. The half-life in series [12] is 10.8 min. The MTD at 120 h in series [13] and in series [14] was < 10 mg/kg each time. Also, the pIC50 in [19] was 9.52.

Values taken from ChEMBL document CHEMBL3091343, “Nicotinamide phosphoribosyltransferase inhibitors, design, preparation, and structure-activity relationship” (J Med Chem, 2013).
